Only some compounds are listed: those with a hit (about 1.5% of all), similar ones and a draw of the others.
PDI turbidity: PDI (human) enzyme inhibition | 0.052% of 350,000 active | inhibition, % at 10 µM | P07237 | PDI insulin aggregation turbidity, A650, 90 min;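 active = mean inhibition across replicates of 30% or more, whatever share of single replicates reach that level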
Target sequence (P07237 whole entry, looked up): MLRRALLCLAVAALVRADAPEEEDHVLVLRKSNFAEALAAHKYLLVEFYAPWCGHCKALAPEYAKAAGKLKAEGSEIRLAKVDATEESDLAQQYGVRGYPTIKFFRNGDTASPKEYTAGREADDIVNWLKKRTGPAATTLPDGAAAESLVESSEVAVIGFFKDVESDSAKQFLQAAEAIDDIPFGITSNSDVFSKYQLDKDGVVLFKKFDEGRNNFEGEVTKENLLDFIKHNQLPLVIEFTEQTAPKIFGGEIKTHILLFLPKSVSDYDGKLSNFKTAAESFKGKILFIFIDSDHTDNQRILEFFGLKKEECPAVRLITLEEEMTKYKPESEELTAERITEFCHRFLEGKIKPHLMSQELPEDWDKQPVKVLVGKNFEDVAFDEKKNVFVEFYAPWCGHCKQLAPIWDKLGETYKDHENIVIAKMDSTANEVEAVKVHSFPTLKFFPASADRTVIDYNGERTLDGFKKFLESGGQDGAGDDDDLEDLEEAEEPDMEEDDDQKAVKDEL
S100A4 inh HTS: blocks human S100A4 binding to myosin IIA peptide | P26447 | S100A4/TAMRA-MyoIIA peptide fluorescence polarization | inhibition, % at 10.7 µM | 0.14% of 360,000 active | AID 652163;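 active = mean inhibition of at least 70% across replicates, with every replicate also reaching that level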
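Material: human S100A4 monomer with TAMRA-labelled myosin IIA peptide; buffer or medium: HEPES pH 7.2 with CaCl2, KCl, NaCl, DTT, Triton; compound dosing: one concentration per compound; schedule: 5 min incubation before reading; benchmarks: neutral control DMSO, positive control TFP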
SIRT5 inh: blocks human SIRT5 desuccinylation of peptide. Purified SirT5, succinyl-peptide AMC, trypsin-coupled fluorescence. inhibition, % at 15 µM. Q9NXA8. 1.1% of 330,000 active; in the data active = inhibition above about 15%
ERp5 block: ERp5 (human) disulfide isomerase inhibition. Q15084. ERp5 insulin aggregation, absorbance 650 nm, 90 min. inhibition, % at 9.99 µM. 0.05% of 350,000 active. AID 651711;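 active = mean replicate inhibition above about 25%, with every replicate also reaching it, limit read from the data, passing the limit was not always enough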
GSIS activator: GLuc luminescence reporter in INS-1E cells, primary screen for activators of glucose-dependent secretion of insulin; activation, % at 16.6 µM; 0.61% of 370,000 active; INS-1E GLuc reporter insulin secretion, 2-3 h; AID 743287;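 active = lowest replicate activation of at least 40%, so every replicate reaches that level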
Of the large screens only hits and unclear results are named; the others gave an inactive call.

Cc1ccc(/C=C2/NC(=O)N(Cc3ccc(Br)cc3)C2=O)o1	GSIS activator 57 (no result: S100A4 inh HTS, SIRT5 inh, ERp5 block)
CO[C@H]1CN(C)C(=O)c2cc(NC(C)=O)ccc2OC[C@H](C)N(Cc2ccccn2)C[C@H]1C	S100A4 inh HTS 141 (no result: PDI turbidity)
O=C(N[C@@H]1CC[C@H](CCn2cc(-c3ccccc3)nn2)O[C@@H]1CO)c1ccccc1F	none (no result: PDI turbidity)
Clc1ccc(-c2ccnc(Oc3cc(Cl)ccc3Cl)n2)cc1	GSIS activator 85 (no result: S100A4 inh HTS, SIRT5 inh, ERp5 block)
COc1ccc(CNC(=O)C[C@@H]2CC[C@H]3[C@H](COc4ccc(NC(C)=O)cc4C(=O)N3C)O2)cc1	none (no result: PDI turbidity)
COc1ccc2ccccc2c1/C=N/NC(=O)c1nnn(-c2nonc2N)c1C(C)C	SIRT5 inh 28
Oc1ccccc1-c1nc(/C=C/c2ccccc2)nn1-c1ccccc1	none (no result: GSIS activator)
C/C(=N\Nc1ccc(Cl)c(C(=O)O)c1)c1cccs1	none
Cc1cccc(-c2ccc([C@H]3[C@@H](CO)N4C(=O)CN(C(=O)c5cnccn5)C[C@H]34)cc2)c1	none (no result: PDI turbidity, S100A4 inh HTS, SIRT5 inh, ERp5 block)
C[C@@H]1CN([C@H](C)CO)C(=O)c2cc(NS(=O)(=O)c3ccc(Cl)cc3)ccc2O[C@@H](C)CCCCO[C@H]1CN(C)Cc1ccc(C(F)(F)F)cc1	none (no result: PDI turbidity)
O=C(Cn1cnc2c(OCc3ccccc3)ncnc21)N[C@H](CO)Cc1cc2ccccc2[nH]1	GSIS activator 49
COc1cc2c(cc1OC)/C(=C/C(C)=O)OC2	GSIS activator 119 (no result: PDI turbidity)
C[C@H](CO)N1C[C@H](C)[C@H](CN(C)C(=O)C2CCC2)Oc2ncc(C#Cc3cccc(F)c3)cc2C1=O	none (no result: PDI turbidity)
CCN(CC)C(=O)Cn1c(=O)oc2ccccc21	GSIS activator 42
COc1cc(OC)c(NS(=O)(=O)c2cc(C(=O)OCC(=O)NCC3CCCO3)ccc2OC)cc1Cl (stereo not drawn)	SIRT5 inh 31
C[C@H](CO)N1C[C@H](C)[C@@H](CN(C)S(=O)(=O)c2ccccc2)Oc2ccc(NC(=O)C3CC3)cc2CC1=O	none (no result: PDI turbidity)
C[C@@H]1CN([C@@H](C)CO)S(=O)(=O)c2ccc(C#Cc3ccccc3)cc2O[C@H]1CN(C)C(=O)C1CC1	SIRT5 inh 20 (no result: PDI turbidity)
CCOc1ccc(CCNC(=O)COC(=O)c2cccc(S(=O)(=O)N(C)C)c2)cc1OCC	none
CCOC(=O)c1c(-c2ccc(C)cc2)csc1NC(=O)CCN1CC(C)OC(C)C1 (stereo not drawn)	SIRT5 inh 20
COc1ccccc1C(C)NS(=O)(=O)c1ccc(Cl)nc1 (stereo not drawn)	GSIS activator 44
C[C@@H]1CN([C@@H](C)CO)C(=O)Cc2cc(NC(=O)C3CC3)ccc2O[C@H]1CN(C)Cc1ccc(Oc2ccccc2)cc1	none (no result: PDI turbidity)
C[C@H]1CN([C@@H](C)CO)C(=O)c2cc(-c3cccc(C#N)c3)cnc2O[C@@H]1CN(C)Cc1cccnc1	S100A4 inh HTS 128 (no result: PDI turbidity)
CC(C)(C)OC(=O)N1CCCC(C(=O)Nc2cccc(C(=O)NCCc3ccccc3)c2)C1 (stereo not drawn)	none
COc1cccc(-c2ccc3n(c2=O)C[C@@H]2[C@@H](CO)[C@H](C(=O)NC4CCCC4)N[C@H]32)c1	none (no result: PDI turbidity)
C[C@@H]1CN([C@H](C)CO)S(=O)(=O)c2ccc(-c3cccc(F)c3)cc2O[C@@H]1CN(C)S(=O)(=O)c1ccc(F)cc1	SIRT5 inh 20 (no result: PDI turbidity)
Cc1ccc(S(=O)(=O)N(C)C[C@H]2Oc3ccc(NC(=O)Nc4ccc5c(c4)OCO5)cc3C(=O)N([C@H](C)CO)C[C@H]2C)cc1	none (no result: PDI turbidity)
O=C(C[C@@H]1C=C[C@H](NC(=O)CN2CCOCC2)[C@H](CO)O1)NCc1cccc(F)c1	none (no result: PDI turbidity)
COc1ccc(/C=C2\N=C(c3ccccc3)N(c3ccc(C(=O)O)cc3)C2=O)cc1OC	GSIS activator 71
Cc1ccccc1Nc1c(-c2ccncc2)nc2ccc(Cl)cn12	GSIS activator 40
N#Cc1cccc(-c2ccc([C@H]3[C@@H](CO)N4CCCCN(S(=O)(=O)c5ccccc5)C[C@H]34)cc2)c1	SIRT5 inh 18 (no result: PDI turbidity)

High-throughput results: PubChem, Broad Institute
